Compound activity deposited in PubChem BioAssay by several laboratories.
Compounds with a hit are over-represented: about 12% of the library has one in this group of screens.
Arbovirus inh: arbovirus infection inhibition | inhibition, % at 10 µM | AID 1251 | arbovirus infection cell-based antiviral screen | 200,000 compounds, 0.37% hits; in the data active = inhibition above about 30%
Wee1 degr inh: blocks degradation of human Wee1 kinase | P30291 | HeLa Luc-Wee1K328M stability, luciferase luminescence; 100% = proteasome inhibitor MG132 effect | reporter increase, % at 5 µM | 220,000 compounds, 1.2% hits | AID 1321;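 active = activation above the mean of all tested compounds plus 3 SD, set per screening run, cut at about 8.8% in these data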;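 also: cells exposed to compound for 20 h before luminescence read; 0% = DMSO alone and 100% = MG132 at 30 µM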
PKD1 inh: inhibitors of human PKD1 kinase | Q15139 | PKD1 kinase fluorescence polarization assay | inhibition, % (no concentration beside the values) | 200,000 compounds, 0.056% hits
Lmaj promast: inhibitors of Leishmania major promastigote growth. Leishmania major promastigotes, resazurin fluorescence viability. inhibition, % at 10 µM. 200,000 compounds, 9% hits. AID 1063;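 also: promastigotes grown with compound for 44 hours at 28 °C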
CHOP inhibitor: blocks CHOP induction under ER stress | 220,000 compounds, 3.8% hits | CHO-K1 CHOP-promoter luciferase, tunicamycin-induced, 15-18 h | AID 2732 | inhibition, % at 10 µM;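 active = compounds that reduced the stress-induced luciferase reporter signal by more than about 70% of percent inhibition, limit read from the data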;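 also: 0% = tunicamycin plus vehicle and 100% = wells without tunicamycin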
Rad51 HR inh: Rad51 (human) homologous recombination inhibition. Q06609. hRad51 DNA strand exchange, fluorescence dequenching. inhibition, % at 10 µM. 200,000 compounds, 0.085% hits;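 active = inhibition above 40% at the single screening dose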;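 also: 0% = DMSO control wells and 100% = blanks with heterologous ssDNA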
Target sequence (Q06609 whole entry, looked up): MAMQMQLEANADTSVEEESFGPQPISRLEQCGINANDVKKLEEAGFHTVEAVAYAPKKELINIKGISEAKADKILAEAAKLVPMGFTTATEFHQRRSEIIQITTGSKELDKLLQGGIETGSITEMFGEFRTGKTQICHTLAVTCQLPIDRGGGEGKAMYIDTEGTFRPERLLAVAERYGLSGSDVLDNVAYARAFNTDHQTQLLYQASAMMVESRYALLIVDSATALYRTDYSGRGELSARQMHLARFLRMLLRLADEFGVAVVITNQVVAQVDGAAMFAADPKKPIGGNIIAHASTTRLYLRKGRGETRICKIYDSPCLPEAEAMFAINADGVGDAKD
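Material: Human Rad51 nucleoprotein filaments preassembled on unlabelled ssDNA | Also added: Labelled 47-mer dsDNA for strand exchange | Dosing: Single dose, 10 µM final compound | Schedule: 30-min compound preincubation and 15-min exchange, both room temperature | Technique: Fluorescence dequenching at 485/520 nm | Measure: Percent inhibition relative to plate controls and blanks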
* marks the source's active call; other numbers are inactive results; nt = no result given. Rule as the data show it, unless noted: active = inhibition above about 50%; inactive = the rest.

SMILES	Arbovirus inh	Wee1 degr inh	PKD1 inh	Lmaj promast	CHOP inhibitor	Rad51 HR inh
O=C1C=C(NC2=CC3OC(c4ccccc4)OCC3OC2=O)CCC1 (configuration not stated)	6.5	0.6	-16.6	38.0	95.3*	-8.1
Cc1ccc(NC(=O)c2ccc3c(c2)C(=O)N(Cc2cccnc2)C3=O)c(C)c1	4.7	2.5	-4.9	-5.6	-0.7	7.6
Cc1ccc2c(c1)nnn2C1CCN(C(=O)c2ccccc2F)CC1	3.0	0.5	-3.8	-4.1	7.0	-22.2
Cc1ccc(C(=O)NN2C(=O)C3C(C2=O)C2C=CC3C23CC3)cc1 (configuration not stated)	2.6	-2.7	0.5	-2.8	6.4	26.0
CC1CCCN(C(=O)N2c3ccccc3Sc3ccccc32)C1 (configuration not stated)	-24.5	-2.3	-15.1	5.2	1.4	nt
Cc1ccc(N/N=C(\Cc2nc3ccccc3[nH]2)c2ccccc2)cc1	-14.6	16.1*	5.5	88.0*	19.5	nt
CC(C)(C)c1ccccc1OCCCCCn1ccnc1	-23.4	-0.3	-0.2	94.8*	14.6	0.2
Cc1ccc2nc(N3CCN(Cc4nnnn4Cc4ccccc4)CC3)c(C#N)cc2c1	-14.6	-0.6	-8.1	-5.3	91.6*	-13.2
CCOC(=O)c1c(NC(=O)COc2cccc3c2CCN(C)C3=O)sc2c1CCC2	8.9	-0.8	-2.9	79.8*	82.4*	5.4
Cc1ccccc1CN1CCc2c(OCC(=O)N3CCCc4ccccc43)cccc2C1=O	-30.5	-0.4	-5.2	96.3*	17.4	-3.5
CCOC(=O)C1(Cc2cccc(OC)c2)CCN(C/C=C/c2ccc(OC)cc2)CC1	-4.5	-2.5	2.7	37.5	55.2	nt
Fc1ccc(Oc2cc(N3CCOCC3)nc(-c3ccccc3)n2)c(F)c1	-1.4	0.9	2.3	-6.7	87.0*	9.5
Cc1cc(C)cc(N2C(=O)CCN(Cc3ccccc3)C2=O)c1	nt	-1.8	nt	nt	0.7	-7.3
CCCCCCN1CC(O)=C(c2nc3ccccc3[nH]2)C1=N	4.0	-0.9	2.1	24.2	83.5*	0.3
COc1ccc(OC)c(Nc2nc(NCc3ccco3)nc(N)c2[N+](=O)[O-])c1	nt	8.9*	nt	nt	33.8	6.1
CC(NCC(O)COC1CCC(C(C)(C)C)CC1)c1ccccc1 (configuration not stated)	-26.8	0.8	-2.6	100.0*	89.8*	0.4
COc1cccc(OCCOCCOc2ccc(C)cc2[N+](=O)[O-])c1	-0.7	2.6	6.2	3.0	15.9	nt
O=C(O)c1ccc2c(c1)C(=O)N(c1cccc(-c3nc4ccccc4s3)c1)C2=O	-2.1	11.1*	-5.7	-7.0	27.4	-1.2
Clc1ccc(Oc2nc3c(Cl)cccc3s2)cc1Cl	nt	7.0	nt	nt	30.0	nt
CCNC(=O)NC(=O)COC(=O)C1CSC2(C)CCC(=O)N12 (configuration not stated)	4.5	0.0	-0.9	1.4	6.7	nt
COC(=O)c1ccc(OCCN2CCCCCC2)cc1	-5.3	4.6	-0.8	87.7*	-10.0	25.7
Cc1ccccc1Nc1nc(N)nc(COC(=O)c2ccc(S(=O)(=O)N(C)C)cc2)n1	1.6	4.5	4.0	66.7*	2.5	nt
COCC(=O)O[C@]1(CCN(C)CCCc2nc3ccccc3[nH]2)CCc2cc(F)ccc2[C@@H]1C(C)C	nt	nt	nt	nt	26.5	11.8
COc1ccc(-c2cc(C(F)(F)F)nc(N3CCOCC3)n2)cc1	2.2	-2.0	-4.7	-2.2	64.8	-1.0
CCOC(=O)c1cc2c(=O)n3ccccc3nc2n(CCOC)c1=NC(=O)c1ccncc1	6.0	-2.7	1.9	19.6	17.0	-12.4
SMILES	Arbovirus inh	Wee1 degr inh	PKD1 inh	Lmaj promast	CHOP inhibitor	Rad51 HR inh
CC1(C)CC(=O)C(C=NCC2CCNCC2)=C(O)C1	-2.8	0.5	-0.4	-2.5	72.3*	nt
Cc1c(/C=N\NC(=O)c2csc3ccccc23)cnn1C	-11.7	-0.2	-10.9	-1.5	-34.5	0.2
COc1cc(OC)cc(C(=O)Nn2cc(C(=O)Nc3c(F)cccc3F)c3ccccc3c2=O)c1	-3.8	-0.9	4.8	-0.5	22.3	30.5
CN1/C(=C\C=N\NC(=O)c2ccc(O)cc2)C(C)(C)c2ccccc21	6.1	-0.8	4.4	85.6*	53.6	-3.5
S=c1[nH]nc(-c2cc(-c3ccccc3)n[nH]2)n1/N=C/c1ccccc1	nt	1.3	nt	nt	51.4	25.0
CC1=CC2=NC(=O)/C(=C\c3ccc(-c4cccc(Cl)c4)o3)C(=N)N2O1	-18.8	-0.8	-4.7	58.1*	107.0*	-24.5
Cc1nc(S/C(=C/c2ccc(OCc3ccc(C(=O)O)cc3)cc2)C(=O)O)n[nH]1	4.7	2.1	3.0	4.2	-9.5	3.7
CCOC(=O)c1c(NC(=O)C2c3ccccc3Oc3ccccc32)sc(C(C)=O)c1C	-0.7	-1.7	-12.3	3.3	70.8*	-3.1
c1ccc(OCCOCCN2CCOCC2)cc1	5.1	-1.4	-0.7	5.2	34.1	-2.9
COc1ccc(NC(=O)OCCn2c([N+](=O)[O-])cnc2C)cc1	-6.2	-2.2	-0.1	53.5*	33.5	nt
Clc1ccc(OCCCCCN2CCCC2)c(Br)c1	-25.8	3.2	-8.2	98.0*	27.0	7.1
CC(=O)c1ccc(Sc2ccccn2)c([N+](=O)[O-])c1	nt	-3.6	nt	nt	8.4	-2.9
CC(=O)Nc1ccc(/C=N/NC(=O)CNC(=O)c2ccccc2)cc1	-2.1	-3.4	-0.9	0.1	14.2	-16.5
CCOC(=O)c1c(C)oc2c1c(C=NCC1CCCO1)c(O)c1ccccc12 (configuration not stated)	-8.8	1.4	-0.8	97.8*	66.1	nt
COc1ccc(Sc2cc(C(F)(F)F)nc(-c3ccccn3)n2)cc1	14.9	6.4	-4.8	12.6	82.7*	7.5
COc1ccc(NC(=S)Nc2ccc3snnc3c2)cc1	-1.9	-1.2	1.9	54.2*	-14.7	-1.7
Cc1ccc(N2CCN(C(=O)CNS(=O)(=O)c3ccc(Br)s3)CC2C)cc1 (configuration not stated)	3.5	1.7	-2.5	13.3	72.5*	nt
COc1cc2cc3c(N)c(C(=O)NCc4ccco4)sc3nc2cc1OC	-38.2	2.5	7.1	80.5*	-4.3	nt
COP(=O)(OC)C(NC(=O)Nc1ccccc1)c1ccccc1 (configuration not stated)	nt	5.7	nt	nt	-4.2	-9.9
OC(CNCCCCNCC(O)C(F)(F)F)C(F)(F)F (configuration not stated)	9.6	0.7	3.7	-4.6	5.8	23.2
O=C(Nc1ncc(Cc2ccc(Cl)cc2Cl)s1)c1ccc([N+](=O)[O-])cc1	-6.7	3.2	3.9	53.2*	59.1	-2.0
CCOC(=O)c1cc2c(ccn2C)n1CC(=O)N(Cc1ccccc1)c1ccccc1	-28.4	0.2	-8.7	97.5*	52.0	-0.6
O=C(NNC(=S)Nc1ccccc1C(F)(F)F)C1CC1	nt	2.8	nt	nt	-11.4	5.7
